Measured values taken from ChEMBL document CHEMBL1641413, “Identification of 3-sulfonylindazole derivatives as potent and selective 5-HT(6) antagonists” (Bioorg Med Chem, 2011).
Activity calls are given as the source filed them. The calls are words filed in the database; no cut-off is given here.

Experiments:
Rattus norvegicus = test: Cognitive enhancing effect in rat assessed as inhibition of scopolamine-induced memory deficit at 10 mg/kg, po by novel object recognition test; assay type: functional, organism-based; set-up: dose 10 mg/kg
Method in brief: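 Rats given compound orally at 10 mg/kg; scopolamine-induced memory deficit assessed in a novel object recognition assay.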

[1] = Solubility of the compound in water; assay type: physicochemical
D(2) dopamine receptor = D(2) dopamine receptor (Homo sapiens, UniProt P14416); test: Binding affinity to dopamine D2 receptor
[2] = target: T1, 5-hydroxytryptamine receptor 6 (Homo sapiens, UniProt P50406); test: Antagonist activity at cloned human 5-HT6 receptor expressed in human HeLa cells assessed as inhibition of 5HT-induced cyclic AMP formation; assay type: functional, cell-based
[3] = target: 5-hydroxytryptamine receptor 1D (Homo sapiens, UniProt P28221); test: Binding affinity to 5-HT1D receptor
[4] = target: 5-hydroxytryptamine receptor 1B (Homo sapiens, UniProt P28222); test: Binding affinity to 5-HT1B receptor
[5] = % bound in plasma; assay type: ADME, cell-free; conditions: read-out: PPB
[6] = target: T2, 5-hydroxytryptamine receptor 2C (Homo sapiens, UniProt P28335); test: Binding affinity to 5-HT2C receptor
T2 sequence (P28335 whole entry): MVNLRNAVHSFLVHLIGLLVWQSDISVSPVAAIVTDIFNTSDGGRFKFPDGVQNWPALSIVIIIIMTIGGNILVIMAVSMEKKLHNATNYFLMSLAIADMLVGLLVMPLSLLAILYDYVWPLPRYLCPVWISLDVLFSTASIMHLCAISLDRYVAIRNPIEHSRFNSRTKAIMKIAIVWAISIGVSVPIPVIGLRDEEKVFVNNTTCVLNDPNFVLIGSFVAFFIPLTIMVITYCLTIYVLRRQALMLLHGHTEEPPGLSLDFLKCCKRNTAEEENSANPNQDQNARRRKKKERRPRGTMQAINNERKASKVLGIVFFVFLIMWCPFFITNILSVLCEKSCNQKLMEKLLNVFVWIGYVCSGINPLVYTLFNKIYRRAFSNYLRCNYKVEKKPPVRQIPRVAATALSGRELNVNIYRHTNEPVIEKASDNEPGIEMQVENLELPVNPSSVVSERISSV

[7] = Half life in rat microsomes; assay type: ADME, Microsome
[8] = Half life in human microsomes; assay type: ADME, Microsome
[9] = target: T3, 5-hydroxytryptamine receptor 1A (Homo sapiens, UniProt P08908); test: Binding affinity to 5-HT1A receptor
T3 sequence (P08908 whole entry): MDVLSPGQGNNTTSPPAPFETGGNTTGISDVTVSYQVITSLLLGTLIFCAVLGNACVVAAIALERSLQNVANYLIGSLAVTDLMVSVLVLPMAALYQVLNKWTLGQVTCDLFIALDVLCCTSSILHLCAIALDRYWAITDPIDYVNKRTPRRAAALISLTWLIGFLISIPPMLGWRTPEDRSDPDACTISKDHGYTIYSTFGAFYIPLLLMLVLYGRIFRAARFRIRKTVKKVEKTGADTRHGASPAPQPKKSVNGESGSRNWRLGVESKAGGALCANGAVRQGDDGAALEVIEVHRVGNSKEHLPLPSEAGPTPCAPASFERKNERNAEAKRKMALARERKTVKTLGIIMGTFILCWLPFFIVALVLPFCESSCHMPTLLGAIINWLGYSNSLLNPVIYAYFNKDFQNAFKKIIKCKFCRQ

[10] = Binding affinity to P-glycoprotein
[11] = target: T4, 5-hydroxytryptamine receptor 2B (Homo sapiens, UniProt P41595); test: Agonist activity at 5-HT2B receptor at 0.1 nM to 10 uM by FLIPR assay; assay type: functional
[12] = target: T1, 5-hydroxytryptamine receptor 6; test: Displacement of [3H]-LSD from cloned human 5-HT6 receptor expressed in human HeLa cells; assay type: cell-based
Method in brief: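 Radioligand displacement of [³H]-LSD from cloned human 5-HT6 receptors stably expressed in HeLa cells; compounds tested as HCl salts; Ki values determined in triplicate.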

[13] = target: 5-hydroxytryptamine receptor 7 (Homo sapiens, UniProt P34969); test: Binding affinity to 5-HT7 receptor
[14] = target: T4, 5-hydroxytryptamine receptor 2B; test: Binding affinity to 5-HT2B receptor
[15] = target: T5, Alpha-2A adrenergic receptor (Homo sapiens, UniProt P08913); test: Binding affinity to adrenergic alpha2A receptor
T5 sequence (P08913 whole entry): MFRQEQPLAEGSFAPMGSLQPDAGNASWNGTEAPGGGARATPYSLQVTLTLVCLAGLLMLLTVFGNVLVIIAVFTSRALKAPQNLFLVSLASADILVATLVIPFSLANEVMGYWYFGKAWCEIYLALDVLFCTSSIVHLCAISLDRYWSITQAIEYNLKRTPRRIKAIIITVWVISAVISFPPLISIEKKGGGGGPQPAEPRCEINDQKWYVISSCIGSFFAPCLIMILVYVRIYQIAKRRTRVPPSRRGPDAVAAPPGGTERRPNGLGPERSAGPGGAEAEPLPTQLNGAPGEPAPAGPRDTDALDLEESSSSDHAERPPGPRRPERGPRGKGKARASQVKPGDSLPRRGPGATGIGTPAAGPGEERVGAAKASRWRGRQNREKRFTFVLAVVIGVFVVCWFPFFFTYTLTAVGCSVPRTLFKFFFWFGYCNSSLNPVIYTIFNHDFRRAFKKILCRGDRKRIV

Sequence of 5-hydroxytryptamine receptor 1B (P28222 whole entry): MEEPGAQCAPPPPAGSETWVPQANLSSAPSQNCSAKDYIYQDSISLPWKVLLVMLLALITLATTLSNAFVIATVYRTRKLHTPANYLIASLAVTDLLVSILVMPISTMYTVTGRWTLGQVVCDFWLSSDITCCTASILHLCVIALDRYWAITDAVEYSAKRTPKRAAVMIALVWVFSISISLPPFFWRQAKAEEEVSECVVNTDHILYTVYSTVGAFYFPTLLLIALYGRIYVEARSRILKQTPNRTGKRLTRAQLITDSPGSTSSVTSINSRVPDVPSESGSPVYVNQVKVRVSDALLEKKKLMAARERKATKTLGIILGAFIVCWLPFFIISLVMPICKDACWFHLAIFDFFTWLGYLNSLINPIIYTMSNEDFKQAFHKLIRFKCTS
Sequence of 5-hydroxytryptamine receptor 7 (P34969 whole entry): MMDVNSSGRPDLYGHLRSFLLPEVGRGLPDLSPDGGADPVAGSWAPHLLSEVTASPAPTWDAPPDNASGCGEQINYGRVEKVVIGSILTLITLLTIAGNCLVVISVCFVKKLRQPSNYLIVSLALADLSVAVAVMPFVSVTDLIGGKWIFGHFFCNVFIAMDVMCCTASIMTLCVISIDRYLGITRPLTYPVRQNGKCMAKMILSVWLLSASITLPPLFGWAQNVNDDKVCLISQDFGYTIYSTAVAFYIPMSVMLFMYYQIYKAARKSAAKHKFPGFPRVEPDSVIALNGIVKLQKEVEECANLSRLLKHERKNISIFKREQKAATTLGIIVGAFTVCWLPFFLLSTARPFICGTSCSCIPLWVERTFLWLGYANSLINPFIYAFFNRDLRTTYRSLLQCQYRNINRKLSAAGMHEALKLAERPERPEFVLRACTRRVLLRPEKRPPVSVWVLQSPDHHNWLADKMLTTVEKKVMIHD
T1 sequence (P50406 whole entry): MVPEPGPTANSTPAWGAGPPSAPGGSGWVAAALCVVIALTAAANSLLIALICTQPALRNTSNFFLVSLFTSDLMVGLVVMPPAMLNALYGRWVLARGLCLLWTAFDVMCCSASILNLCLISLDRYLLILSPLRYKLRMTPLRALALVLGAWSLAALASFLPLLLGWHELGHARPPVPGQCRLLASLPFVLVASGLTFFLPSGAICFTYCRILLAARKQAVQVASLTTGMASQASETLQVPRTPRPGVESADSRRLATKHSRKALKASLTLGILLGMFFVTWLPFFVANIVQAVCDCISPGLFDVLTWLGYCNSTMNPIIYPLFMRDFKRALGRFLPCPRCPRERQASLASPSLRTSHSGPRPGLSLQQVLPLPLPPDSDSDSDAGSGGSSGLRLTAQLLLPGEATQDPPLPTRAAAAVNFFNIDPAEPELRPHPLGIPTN
Sequence of D(2) dopamine receptor (P14416 whole entry): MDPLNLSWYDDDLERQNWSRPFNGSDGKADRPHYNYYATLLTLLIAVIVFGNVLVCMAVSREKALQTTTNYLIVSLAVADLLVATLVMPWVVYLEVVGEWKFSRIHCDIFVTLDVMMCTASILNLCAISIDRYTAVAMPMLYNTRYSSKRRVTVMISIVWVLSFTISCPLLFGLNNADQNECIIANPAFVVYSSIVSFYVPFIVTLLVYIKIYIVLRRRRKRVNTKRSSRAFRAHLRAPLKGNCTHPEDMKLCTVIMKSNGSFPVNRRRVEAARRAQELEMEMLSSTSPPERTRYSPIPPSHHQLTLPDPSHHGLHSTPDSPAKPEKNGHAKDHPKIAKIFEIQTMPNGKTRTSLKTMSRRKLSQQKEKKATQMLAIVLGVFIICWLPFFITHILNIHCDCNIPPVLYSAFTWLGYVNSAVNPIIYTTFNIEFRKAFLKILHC
T4 sequence (P41595 whole entry): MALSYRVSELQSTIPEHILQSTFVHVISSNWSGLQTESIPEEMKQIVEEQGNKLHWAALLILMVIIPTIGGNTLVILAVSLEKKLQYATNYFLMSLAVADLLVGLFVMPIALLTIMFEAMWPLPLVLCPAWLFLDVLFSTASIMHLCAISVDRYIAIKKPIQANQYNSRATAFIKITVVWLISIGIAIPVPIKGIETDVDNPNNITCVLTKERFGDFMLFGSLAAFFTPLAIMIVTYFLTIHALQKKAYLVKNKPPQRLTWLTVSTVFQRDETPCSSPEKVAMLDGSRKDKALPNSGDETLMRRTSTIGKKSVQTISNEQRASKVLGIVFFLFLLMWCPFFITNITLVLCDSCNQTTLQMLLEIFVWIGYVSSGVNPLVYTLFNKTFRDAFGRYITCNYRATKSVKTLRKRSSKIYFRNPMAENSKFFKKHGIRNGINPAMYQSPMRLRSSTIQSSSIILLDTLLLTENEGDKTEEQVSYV
Sequence of 5-hydroxytryptamine receptor 1D (P28221 whole entry): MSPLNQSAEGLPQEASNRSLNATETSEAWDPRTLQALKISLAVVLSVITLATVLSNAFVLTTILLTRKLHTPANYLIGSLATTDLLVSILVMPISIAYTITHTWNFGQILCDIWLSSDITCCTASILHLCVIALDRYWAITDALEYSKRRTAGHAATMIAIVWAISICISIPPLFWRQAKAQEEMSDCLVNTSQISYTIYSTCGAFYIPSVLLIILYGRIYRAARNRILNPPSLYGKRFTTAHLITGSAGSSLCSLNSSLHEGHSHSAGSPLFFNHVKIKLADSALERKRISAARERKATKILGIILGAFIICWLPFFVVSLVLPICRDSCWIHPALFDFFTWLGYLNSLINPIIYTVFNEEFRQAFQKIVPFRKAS

Row | Compound | inhibition (Rattus norvegicus) | solubility [1] | Ki (D(2) dopamine receptor) | IC50 [2] | Ki [3] | Ki [4] | fraction unbound [5] | Ki [6] | half-life [7] | half-life [8] | Ki [9] | Activity [10] | Activity [11] | Ki [12] | Ki [13] | Ki [14] | Ki [15]
1 | Cl.O=S(=O)(c1cccc2ccccc12)c1n[nH]c2ccc(NC3CCNCC3)cc12 | Active | > 100 µg/mL | > 5000 nM | 15 nM | > 5000 nM | > 5000 nM | > 0.2 | > 5000 nM | > 30 min | > 30 min | > 5000 nM | inactive | inactive | 0.7 nM | 3970 nM | 675 nM | > 5000 nM
2 | Cl.NCCC(=O)Nc1ccc2[nH]nc(S(=O)(=O)c3cccc4ccccc34)c2c1 | – | > 100 µg/mL | > 5000 nM | 3.8 nM | > 5000 nM | > 5000 nM | > 0.2 | 573 nM | > 30 min | > 30 min | > 5000 nM | inactive | inactive | 1.5 nM | > 5000 nM | 344 nM | > 5000 nM
3 | Cl.O=C(Nc1ccc2[nH]nc(S(=O)(=O)c3cccc4ccccc34)c2c1)C1CCNCC1 | Active | > 100 µg/mL | > 5000 nM | 8.2 nM | 1340 nM | > 5000 nM | > 0.2 | > 5000 nM | > 30 min | > 30 min | 3010 nM | inactive | inactive | 1.1 nM | > 5000 nM | 33 nM | > 5000 nM
